Laboratory results from ChEMBL document CHEMBL5338772, “Stereochemical Control of Splice Modulation in FD-895 Analogues” (J Med Chem, 2023).
Activity calls are given as the source filed them. The rule behind the calls is not given here.

What was measured:
[1] = tested on: SF3B2 pre-mRNA; assay: Modulation of splicing in SF3B2 pre-mRNA in human HCT-116 cells assessed as intron 10 retention level at 750 nM incubated for 4 hrs by qRT-PCR analysis; format: functional, cell-based; conditions: filed as modulator
Outline: (§1)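 HCT-116 cells in supplemented McCoy's 5a, compound added from DMSO stock to a final 0.5% DMSO, 4 h at a single standardized concentration per analogue. Total RNA isolated and DNase-treated (1 µg). qPCR used 2.5 µM each primer on 5 ng cDNA, 40 cycles. Intron retention was computed by the 2^-CT method relative to GAPDH and expressed versus untreated cells set to 1.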

[2] = tested on: HCT-116; assay: Cytotoxicity against human HCT-116 cells assessed as reduction in cell viability at 750 nM incubated for 4 hrs by MTS assay; format: toxicity, cell-based; conditions: hct-116, 4 h, 0.75 µM
[3] = tested on: DNAJB1 pre-mRNA; assay: Modulation of splicing in DNAJB1 pre-mRNA in human HCT-116 cells assessed as intron 2 retention level at 750 nM incubated for 4 hrs by qRT-PCR analysis; format: functional, cell-based; conditions: filed as modulator
[4] = tested on: SF3B1 pre-mRNA; assay: Modulation of splicing in SF3B1 pre-mRNA in human HCT-116 cells assessed as intron 13 retention level at 750 nM incubated for 4 hrs by qRT-PCR analysis; format: functional, cell-based; conditions: filed as modulator; outline: as §1
[5] = tested on: AURKA pre-mRNA; assay: Modulation of splicing in AURKA pre-mRNA in human HCT-116 cells assessed as effect on exon 4 skipping at 750 nM incubated for 4 hrs by qRT-PCR analysis; format: functional, cell-based; conditions: filed as modulator
[6] = tested on: SF3A1 pre-mRNA; assay: Modulation of splicing in SF3A1 pre-mRNA in human HCT-116 cells assessed as intron 6 retention level at 750 nM incubated for 4 hrs by qRT-PCR analysis; format: functional, cell-based; conditions: filed as modulator
[7] = Cytotoxicity against human HCT-116 cells assessed as cell growth inhibition incubated for 72 hrs by MTS assay; format: toxicity, cell-based
Outline: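 HCT-116 cells (ATCC; split every other day, no more than five generations, mycoplasma-tested) plated at 5 × 10³ cells/well in supplemented McCoy's 5a and grown 24 h at 37 °C, 5% CO₂. Compound added from DMSO (0.5% DMSO final) for 72 h. Cells washed with PBS, MTS reagent added for 2 h at 37 °C, A490 read against A690. GI₅₀ fitted from dose curves of 3 biological replicates.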

[8] = tested on: SF3A3 pre-mRNA; assay: Modulation of splicing in SF3A3 pre-mRNA in human HCT-116 cells assessed as intron 5 retention level at 750 nM incubated for 4 hrs by qRT-PCR analysis; format: functional, cell-based; conditions: filed as modulator
[9] = tested on: HCT-116; assay: Upregulation of PLK-1 mRNA expression in human HCT-116 cells at 100 to 500 nM incubated for 24 hrs by qRT-PCR analysis; format: functional, cell-based; conditions: dose 100-500 nM
Outline: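 24 h treatment of HCT-116 cells at 100, 250 or 500 nM, 0.5% final DMSO in supplemented McCoy's 5a. RNA isolated, DNase-treated, then qRT-PCR with 2.5 µM each primer on 5 ng cDNA. Levels by the 2^-CT method relative to GAPDH, normalized to untreated cells at 1.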

[10] = tested on: SF3B2 pre-mRNA; assay: Modulation of splicing in SF3B2 pre-mRNA in human HCT-116 cells assessed as intron 10 retention at 100 to 500 nM incubated for 24 hrs by qRT-PCR analysis; format: functional, cell-based; conditions: dose 100-500 nM
Outline: (§2)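 HCT-116 cells in supplemented McCoy's 5a with 0.5% final DMSO were treated for 24 h at 100, 250 or 500 nM. Total RNA isolated and DNase-treated (1 µg). qPCR used 2.5 µM each primer on 5 ng cDNA, 40 cycles. Intron retention was computed by the 2^-CT method relative to GAPDH and expressed versus untreated cells set to 1.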

[11] = tested on: SF3B2 pre-mRNA; assay: Modulation of splicing in SF3B2 pre-mRNA in human HCT-116 cells assessed as intron 10 retention level at 9 uM incubated for 4 hrs by qRT-PCR analysis; format: functional, cell-based; conditions: filed as modulator; outline: as §1
[12] = tested on: SF3B1 pre-mRNA; assay: Modulation of splicing in SF3B1 pre-mRNA in human HCT-116 cells assessed as intron 13 retention at 100 to 500 nM incubated for 24 hrs by qRT-PCR analysis; format: functional, cell-based; conditions: dose 100-500 nM; outline: as §2
[13] = tested on: DNAJB1 pre-mRNA; assay: Modulation of splicing in DNAJB1 pre-mRNA in human HCT-116 cells assessed as intron 2 retention level at 9 uM incubated for 4 hrs by qRT-PCR analysis; format: functional, cell-based; conditions: filed as modulator
[14] = tested on: SF3B1 pre-mRNA; assay: Modulation of splicing in SF3B1 pre-mRNA in human HCT-116 cells assessed as intron 13 retention level at 9 uM incubated for 4 hrs by qRT-PCR analysis; format: functional, cell-based; conditions: filed as modulator; outline: as §1
[15] = tested on: SF3A3 pre-mRNA; assay: Modulation of splicing in SF3A3 pre-mRNA in human HCT-116 cells assessed as intron 5 retention level at 9 uM incubated for 4 hrs by qRT-PCR analysis; format: functional, cell-based; conditions: filed as modulator; outline: as §1
[16] = tested on: SF3A3 pre-mRNA; assay: Modulation of splicing in SF3A3 pre-mRNA in human HCT-116 cells assessed as intron 5 retention at 100 to 500 nM incubated for 24 hrs by qRT-PCR analysis; format: functional, cell-based; conditions: dose 100-500 nM
Outline: (§3)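 HCT-116 cells in supplemented McCoy's 5a with 0.5% DMSO, treated 24 h at 100, 250 or 500 nM; untreated cells as control. Total RNA isolated, 1 µg DNase I-treated, reverse transcribed. qPCR on 5 ng cDNA with 2.5 µM each primer, 40 cycles of 95 °C 30 s, 55 °C 60 s, 72 °C 60 s. Splice-event primers for intron retention or exon skipping; SF2 primers measure total expression. 2^-CT method relative to GAPDH, untreated set at 1.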

[17] = tested on: SF3A1 pre-mRNA; assay: Modulation of splicing in SF3A1 pre-mRNA in human HCT-116 cells assessed as intron 6 retention at 100 to 500 nM incubated for 24 hrs by qRT-PCR analysis; format: functional, cell-based; conditions: dose 100-500 nM; outline: as §3
[18] = tested on: HCT-116; assay: Modulation of splicing in MCL-1L pre-mRNA in human HCT-116 cells assessed as intron 5 retention at 100 to 500 nM incubated for 24 hrs by qRT-PCR analysis; format: functional, cell-based; conditions: dose 100-500 nM; outline: as §3
[19] = tested on: DNAJB1 pre-mRNA; assay: Modulation of splicing in DNAJB1 pre-mRNA in human HCT-116 cells assessed as intron 2 retention at 100 to 500 nM incubated for 24 hrs by qRT-PCR analysis; format: functional, cell-based; conditions: dose 100-500 nM; outline: as §3
[20] = tested on: SF3A1 pre-mRNA; assay: Modulation of splicing in SF3A1 pre-mRNA in human HCT-116 cells assessed as intron 6 retention level at 9 uM incubated for 4 hrs by qRT-PCR analysis; format: functional, cell-based; conditions: filed as modulator
[21] = tested on: HCT-116; assay: Cytotoxicity against human HCT-116 cells assessed as reduction in cell viability at 500 nM incubated for 24 hrs by MTS assay; format: toxicity, cell-based; conditions: hct-116, 24 h, 0.5 µM
Outline: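 HCT-116 cells plated at 5 × 10³ cells/well in supplemented McCoy's 5a and grown 24 h at 37 °C, 5% CO₂. Compound given at 500 nM, the top dose of the 24 h splicing series, in 0.5% DMSO for 24 h. Cells washed with PBS, MTS reagent added for 2 h at 37 °C, A490 read against A690.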

[22] = tested on: AURKA pre-mRNA; assay: Modulation of splicing in AURKA pre-mRNA in human HCT-116 cells assessed as effect on exon 4 skipping at 9 uM incubated for 4 hrs by qRT-PCR analysis; format: functional, cell-based; conditions: filed as modulator
[23] = tested on: HCT-116; assay: Cytotoxicity against human HCT-116 cells assessed as reduction in cell viability at 9 uM incubated for 4 hrs by MTS assay; format: toxicity, cell-based; conditions: hct-116, 4 h

With `CC[C@H](OC)[C@@H](C)[C@H]1O[C@@H]1[C@@H](OC)[C@H](C)/C=C/C=C(\C)[C@H]1OC(=O)C[C@H](O)CC[C@@](C)(O)[C@@H](OC(C)=O)/C=C/[C@@H]1C` the Activity [1] was over 3, the Activity [2] was “Non-Toxic” and the Activity [3] was over 3. The Activity [4] was under 3, the Activity [5] was “Active” and the Activity [6] was over 3. The GI50 at 72 h [7] was 40.5 nM and the Activity [8] was under 3.

For `CC[C@H](OC)[C@@H](C)[C@@H]1O[C@H]1[C@@H](O)[C@H](C)/C=C/C=C(\C)[C@H]1OC(=O)C[C@H](O)CC[C@@](C)(O)[C@@H](OC(C)=O)/C=C/[C@@H]1C`, the Activity [9] was “Active”, the Activity [10] was “inactive” and the Activity [11] was over 3. For the same molecule, the Activity [12] was “inactive”, the Activity [13] was over 3 and the Activity [14] was under 3. For the same molecule, the Activity [15] was under 3, the Activity [16] was “inactive” and the Activity [17] was “inactive”. For the same molecule, the GI50 at 72 h [7] was 470 nM, the Activity [18] was “inactive” and the Activity [19] was “inactive”. The Activity [20] was over 3, the Activity [21] was “Non-Toxic” and the Activity [22] was “Active”. For the same molecule, the Activity [23] was “Non-Toxic”.
